Measured values reported in PubChem BioAssay AID651846 (The Scripps Research Institute Molecular Screening Center, 2012).
Calls of active or inactive are those of the source.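 The calls were made as follows: active = IC50 at or below 10 µM; inactive = IC50 above 10 µM.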

Each compound was assayed on CHO-S GAL4-VP16 UAS luciferase reporter, luminescence (assay: GAL4-VP16 UAS luciferase reporter inhibitors, late-stage follow-up, counter-screen for NR2E3 agonist project, luminescence, CHO-S cells (AID 651846)).
Method in brief: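 Test system: CHO-S cells transiently co-transfected with GAL4 DBD–VP16 fusion plus UAS pGL4.31 luciferase | Timing: 24 h compound treatment, 37 °C | Technique: Luciferase luminescence with One-Glo reagent, 10 min at room temperature | Read-out: % inhibition of luciferase signal | Replicates: Triplicates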
With `Cc1ccc(-c2nc(NC(=O)CSc3nnnn3-c3ccccc3)ns2)cc1` the IC50 was > 39.8 µM (inactive).
For `O=c1cc(N2CCN(c3cccc(Cl)c3)CC2)[nH]c(=O)n1C1CCCCC1`, the IC50 was > 39.8 µM (inactive).
For `COc1cccc(N2CCN(c3nc(-c4ccccc4C)cc(=O)[nH]3)CC2)c1`, the IC50 was > 39.8 µM (inactive).
For `Cc1cc(C)cc(NC(=O)CCc2nc3sc4c(c3c(=O)[nH]2)CCCC4)c1`, the IC50 was > 39.8 µM (inactive).
`COc1ccc(S(=O)(=O)N2CCCCC2)cc1NC(=S)Nc1ccccc1` was tested, and the IC50 was > 39.8 µM (inactive).
In the case of `Cc1ccc(NC(=O)CSc2nnnn2-c2ccc3c(c2)OCO3)cc1C`, the IC50 is reported as > 39.8 µM (inactive).
With `COc1cc2nc(CN3CC=C(c4ccccc4)CC3)[nH]c(=O)c2cc1OC` the IC50 was > 39.8 µM (inactive).
In the case of `Cc1ccc(CN2CC(C(=O)Nc3ncc(C)s3)CC2=O)cc1` (stereo unspecified), the IC50 is reported as > 39.8 µM (inactive).
With `COc1ccc(S(=O)(=O)N2CCCCC2)cc1NC(=S)Nc1cccc(Cl)c1C` the IC50 was > 39.8 µM (inactive).
In the case of `NC(=O)c1nn(-c2ccccc2)nc1NC(=O)CSc1nnnn1-c1ccc(Cl)cc1`, the IC50 is reported as > 39.8 µM (inactive).
For `O=C(CSc1nnnn1-c1ccc(O)cc1)Nc1ccc(N2CCOCC2)c(Cl)c1`, the IC50 was > 39.8 µM (inactive).
Work on `O=C(O)CC1(CC(=O)Nc2cc(C(F)(F)F)cc(C(F)(F)F)c2)CCCCC1` yielded an IC50 of 7.72 µM.
In the case of `Cc1ccnc(NC(=O)CSc2cc(=O)n(C)c3ccccc23)c1`, the IC50 is reported as > 39.8 µM (inactive).
`Cc1cnc(NC(=O)C2CC(=O)N(c3ccc4c(c3)OCCO4)C2)s1` (stereo unspecified) was tested, and the IC50 was > 39.8 µM (inactive).
`O=C(CSc1nnnn1-c1ccc2c(c1)OCCO2)Nc1nc2c(s1)CCCC2` was tested, and the IC50 was > 39.8 µM (inactive).
In the case of `COc1ccc(OC)c(NC(=O)CSc2nnnn2-c2ccc3c(c2)OCO3)c1`, the IC50 is reported as > 39.8 µM (inactive).
In the case of `O=c1c(Cl)c(N2CCN(c3ccc(F)cc3)CC2)cnn1C12CC3CC(CC(C3)C1)C2`, the IC50 is reported as > 39.8 µM (inactive).
In the case of `COc1ccc(NC2c3ccccc3C(=O)N2Cc2ccccc2Cl)cc1OC` (stereo unspecified), the IC50 is reported as > 39.8 µM (inactive).
In the case of `Cc1onc(-c2ccccc2Cl)c1C(=O)Nc1nc2c(s1)CCCC2`, the IC50 is reported as > 39.8 µM (inactive).
`COc1ccc2c(CC(=O)Nc3ncc(C)s3)coc2c1` was tested, and the IC50 was > 39.8 µM (inactive).
For `O=C(Nc1cccc(NC(=O)c2c(F)cccc2F)n1)c1c(F)cccc1F`, the IC50 was > 39.8 µM (inactive).
With `Cc1cccc(OCCCC(=O)Nc2nc3ccccc3[nH]2)c1` the IC50 was > 39.8 µM (inactive).
For `Cc1cccc(C(=O)N[C@H](C(=O)Nc2ncc(C)s2)C(C)C)c1`, the IC50 was > 39.8 µM (inactive).
With `COc1cccc(NC(=O)CSc2nc3ncc(Br)cc3[nH]2)c1` the IC50 was > 39.8 µM (inactive).
For `Cc1cnc(NC(=O)CCCc2nc3ccccc3s2)s1`, the IC50 was > 39.8 µM (inactive).
With `Cc1cnc(NC(=O)Cc2ccc(Br)cc2)s1` the IC50 was > 39.8 µM (inactive).
